Data reported in ChEMBL document CHEMBL5058577, “EUbOPEN Chemogenomics Library 2 (Multiplex)” (2022).

Test system: HEK-293T
Assay: Multiplex assay against HEK293T
Type: toxicity, cell-based
Conditions: human
Method in brief: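 Live cells carried four stains from seeding: Hoechst33342, BioTracker Green Microtubule Cytoskeleton Dye, MitoTracker Red and Annexin V Alexa Fluor 680. They were imaged on a CQ1 microscope at 37°C and 5% CO2 after compound addition. Using CellPathfinder machine-learning gating, cells were split into Hoechst high-intensity objects or normal cells, normal cells into healthy, pyknosed or fragmented nuclei, and pyknosed cells into mitotic or apoptotic; tubulin, mitochondrial-mass and membrane-permeability phenotypes are per cents of healthy-nucleus cells.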

[1] = 12 h, 1 µM, compound concentration 1 uM, replicate 1
[2] = 12 h, 1 µM, compound concentration 1 uM, replicate 2
[3] = 12 h, 10 µM, compound concentration 10 uM, replicate 1
[4] = 12 h, 10 µM, compound concentration 10 uM, replicate 2
[5] = 24 h, 1 µM, compound concentration 1 uM, replicate 1
[6] = 24 h, 1 µM, compound concentration 1 uM, replicate 2
[7] = 24 h, 10 µM, compound concentration 10 uM, replicate 1
[8] = 24 h, 10 µM, compound concentration 10 uM, replicate 2
[9] = 48 h, 1 µM, compound concentration 1 uM, replicate 1
[10] = 48 h, 1 µM, compound concentration 1 uM, replicate 2
[11] = 48 h, 10 µM, compound concentration 10 uM, replicate 1
[12] = 48 h, 10 µM, compound concentration 10 uM, replicate 2

## COc1ccccc1N1CCN(CCCCNC(=O)c2ccc3ccccc3c2)CC1.Cl
[1]
  Population Apoptotic (%): 45%
  Population Healthy Nuclei (%): 81%
  Population Hoechst High Intensity Objects (%): 6%
  Population Mitochondria Different-Phenotype (%): 53%
  Population Mitotic Cells (%): 54%
  Population Normal (%): 93%
  Population Tubulin-Different-Phenotype (%): 41%
  Total Cell Count: 430
[2]
  Population Apoptotic (%): 36%
  Population Healthy Nuclei (%): 79%
  Population Hoechst High Intensity Objects (%): 5%
  Population Mitochondria Different-Phenotype (%): 76%
  Population Mitotic Cells (%): 63%
  Population Normal (%): 94%
  Population Tubulin-Different-Phenotype (%): 35%
  Total Cell Count: 354
[3]
  Population Apoptotic (%): 71%
  Population Healthy Nuclei (%): 69%
  Population Hoechst High Intensity Objects (%): 16%
  Population Mitochondria Different-Phenotype (%): 90%
  Population Mitotic Cells (%): 28%
  Population Normal (%): 83%
  Population Tubulin-Different-Phenotype (%): 75%
  Total Cell Count: 321
[4]
  Population Apoptotic (%): 70%
  Population Healthy Nuclei (%): 75%
  Population Hoechst High Intensity Objects (%): 15%
  Population Mitochondria Different-Phenotype (%): 93%
  Population Mitotic Cells (%): 29%
  Population Normal (%): 84%
  Population Tubulin-Different-Phenotype (%): 72%
  Total Cell Count: 256
[5]
  Population Apoptotic (%): 27%
  Population Healthy Nuclei (%): 78%
  Population Hoechst High Intensity Objects (%): 6%
  Population Mitochondria Different-Phenotype (%): 38%
  Population Mitotic Cells (%): 72%
  Population Normal (%): 93%
  Population Tubulin-Different-Phenotype (%): 32%
  Total Cell Count: 561
[6]
  Population Apoptotic (%): 36%
  Population Healthy Nuclei (%): 82%
  Population Mitochondria Different-Phenotype (%): 62%
  Population Mitotic Cells (%): 63%
  Population Tubulin-Different-Phenotype (%): 26%
  Total Cell Count: 444
[7]
  Population Apoptotic (%): 56%
  Population Healthy Nuclei (%): 74%
  Population Hoechst High Intensity Objects (%): 13%
  Population Mitochondria Different-Phenotype (%): 96%
  Population Mitotic Cells (%): 43%
  Population Normal (%): 86%
  Population Tubulin-Different-Phenotype (%): 87%
  Total Cell Count: 393
[8]
  Population Apoptotic (%): 60%
  Population Healthy Nuclei (%): 69%
  Population Hoechst High Intensity Objects (%): 17%
  Population Mitochondria Different-Phenotype (%): 94%
  Population Mitotic Cells (%): 39%
  Population Normal (%): 82%
  Population Tubulin-Different-Phenotype (%): 66%
  Total Cell Count: 276
[9]
  Population Apoptotic (%): 20%
  Population Healthy Nuclei (%): 81%
  Population Hoechst High Intensity Objects (%): 3%
  Population Mitochondria Different-Phenotype (%): 34%
  Population Mitotic Cells (%): 79%
  Population Normal (%): 96%
  Population Tubulin-Different-Phenotype (%): 20%
  Total Cell Count: 841
[10]
  Population Apoptotic (%): 46%
  Population Healthy Nuclei (%): 78%
  Population Hoechst High Intensity Objects (%): 5%
  Population Mitochondria Different-Phenotype (%): 37%
  Population Mitotic Cells (%): 53%
  Population Normal (%): 94%
  Population Tubulin-Different-Phenotype (%): 22%
  Total Cell Count: 635
[11]
  Population Apoptotic (%): 60%
  Population Healthy Nuclei (%): 77%
  Population Hoechst High Intensity Objects (%): 8%
  Population Mitochondria Different-Phenotype (%): 88%
  Population Mitotic Cells (%): 40%
  Population Normal (%): 91%
  Population Tubulin-Different-Phenotype (%): 73%
  Total Cell Count: 519
[12]
  Population Apoptotic (%): 78%
  Population Healthy Nuclei (%): 78%
  Population Hoechst High Intensity Objects (%): 10%
  Population Mitotic Cells (%): 21%
  Population Normal (%): 89%
  Population Tubulin-Different-Phenotype (%): 71%
  Total Cell Count: 329
